Bioassay records: PubChem BioAssay, several laboratories
An excerpt weighted towards active compounds, which were near 3% of everything screened.
Measles CPE: protection of cells from measles virus; 140,000 compounds, 1.5% hits; Measles virus-infected cells, CPE protection, absorbance; protection (pct of control), % at 4 µM; in the data active means protection mostly above about 24%, no sharp cut-off; inactive means mostly below about 26%
SDO1 yeast rescue: sdo1-depleted yeast growth rescue; S. cerevisiae sdo1-depleted JHY4D growth rescue, OD600 30 h; hits give high values; pdr5 snq2 efflux-pump mutant strain; 140,000 compounds, 0.21% hits; z-score at 10 µM;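 active means z-score above 3 at both the 24 hr and the 30 hr optical density reads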;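 further: z-score against mean and SD of all compound wells on the same plate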
sEH inhibitor: inhibitors of human soluble epoxide hydrolase; 91,000 compounds, 0.34% hits; recombinant human sEH enzymatic activity assay; AID 707; inhibition, % at 2 µM; in the data active means inhibition above about 80%
Target sequence (P34913 whole entry, looked up): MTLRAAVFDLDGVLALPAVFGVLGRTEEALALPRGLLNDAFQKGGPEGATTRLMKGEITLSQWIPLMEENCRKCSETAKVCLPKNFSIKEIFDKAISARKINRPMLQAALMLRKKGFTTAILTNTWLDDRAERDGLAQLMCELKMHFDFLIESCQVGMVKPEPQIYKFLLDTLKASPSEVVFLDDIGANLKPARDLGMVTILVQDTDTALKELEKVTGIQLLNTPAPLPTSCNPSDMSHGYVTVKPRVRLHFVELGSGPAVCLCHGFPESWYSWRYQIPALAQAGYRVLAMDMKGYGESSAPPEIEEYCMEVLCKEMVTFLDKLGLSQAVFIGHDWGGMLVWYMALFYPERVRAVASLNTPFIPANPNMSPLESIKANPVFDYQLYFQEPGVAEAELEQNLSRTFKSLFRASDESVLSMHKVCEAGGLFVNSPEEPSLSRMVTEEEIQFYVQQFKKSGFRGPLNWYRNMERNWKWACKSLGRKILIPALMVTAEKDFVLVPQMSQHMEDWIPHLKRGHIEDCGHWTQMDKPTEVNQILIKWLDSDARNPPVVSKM
sEH activator: activators of human soluble epoxide hydrolase | P34913 | purified human sEH enzymatic activity, activator screen | activation, % at 2 µM | 91,000 compounds, 0.04% hits | AID 717; in the data active means activation above about 37%
Yeast life ext: extends the lifespan of yeast; S. cerevisiae growth with nicotinamide, OD615; deaD strain in restrictive glucose medium; inhibition of the nicotinamide effect, % at 10 µM; 130,000 compounds, 0.68% hits;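 active means inhibition above a set limit, placed 3 SD over the median of all compounds, cut at about 26% in these data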;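 further: 0% = nicotinamide-treated wells and 100% = cells grown without nicotinamide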
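Material: Modified budding yeast, DeaD strain | Medium: Restrictive glucose medium | Probe or stimulus: 1.5 mM nicotinamide | Dosing: Single dose 10 µM compound, 0.25% DMSO | Times: 48 h at 30 °C | Technique: OD615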
Yeast growth inh: yeast BB579 growth reduction in restrictive medium. S. cerevisiae BB579 growth, OD615, 48 h. inhibition, % at 10 µM. 140,000 compounds, 0.51% hits. AID 804;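 active means inhibition above a set limit, 3 SD over the mean compound inhibition, cut at about 44% in these data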
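Detection: OD615 turbidity measurement; Material: Saccharomyces cerevisiae DeaD strain BB579, replicative lifespan model yeast; Timing: 48 h exposure, 30 °C; Doses: single 10 µM dose; Medium: CSMM-D restrictive synthetic medium containing dextrose (glucose); Controls: amphotericin B at 10 µg/mL as positive control.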
The depositor's hits bear a star; . = no result given.

SMILES | Measles CPE | SDO1 yeast rescue | sEH inhibitor | sEH activator | Yeast life ext | Yeast growth inh
COC(=O)/C=C1\OC(c2ccccc2)=CC1=O | 9.8 | -0.9 | . | . | 38.0* | -14.7
CCOc1cc(/C=N/NC(N)=O)cc(Br)c1OCC(=O)Nc1ccccc1C | 2.3 | -0.24 | -6.6 | 9.0 | 0.2 | -18.6
NC(=O)CSc1nc2cc3c(cc2c(=O)n1CCCC(=O)NCc1ccc2c(c1)OCO2)OCO3 | 2.8 | 0.1 | 32.8 | -30.6 | -12.1 | -26.6
COC(=O)c1c(-c2ccccc2)csc1NC(=O)c1c(-c2ccccc2)noc1C | 38.0* | 0.01 | . | . | -4.6 | -28.7
c1ccc(Cn2c(-c3ccco3)nc3nc4ccccc4nc32)cc1 | 23.3 | -1.67 | -39.6 | 37.9* | -18.0 | -56.6
CCCC(=O)Nc1nc(-c2ccc3c(c2)CCN3S(C)(=O)=O)cs1 | 1.2 | -0.41 | -22.1 | 21.7 | -10.3 | -34.2
CCn1nnnc1SCC(=O)N1CCOCC1 | 27.9* | 0.1 | 5.0 | -3.6 | -0.5 | 12.2
Cc1cccc(-n2c(C)nc3cc(C(=O)NCc4ccc5c(c4)OCO5)ccc32)c1 | 13.6 | -0.02 | . | . | -1.5 | -14.7
NC(=O)c1sc2nc(-c3ccco3)ccc2c1N | 37.2 | -0.56 | -6.3 | 7.3 | -24.5 | 53.3*
CCOC(=O)C/C(C)=N/NC(=O)Nc1ccccc1 | 1.1 | -0.46 | . | . | 30.8* | -28.0
CC(C)(C)c1cnnn1-c1ccc(NC(=O)c2ccc3c(c2)OCO3)cc1 | 6.5 | -0.71 | 93.2* | -93.1 | -1.6 | -7.2
Cc1ccccc1OCc1nnc(SCC(=O)Nc2ccc3nc(SCC(=O)Nc4ccccc4)sc3c2)n1C | 9.2 | 0.09 | . | . | 0.9 | -8.9
CCC(C)c1ccc(NC(=O)COc2c(F)c(F)c(C(F)(F)F)c(F)c2F)cc1 (stereo not drawn) | 15.9 | -0.61 | . | . | 8.0 | -31.7
CCOc1cc(/C=N/NC(N)=O)cc(Br)c1OCC(=O)Nc1cccc2ccccc12 | 45.4* | 0.27 | -9.1 | 10.4 | -5.9 | -83.7
O=C(O)c1ccccc1CSc1nc2ccccc2o1 | 3.1 | 1.82 | -4.1 | 4.6 | 5.3 | -18.9
COC(=O)c1cc(OC)c(OC)cc1NC(=S)Nc1cccc(C(C)=O)c1 | 22.4 | 0.57 | . | . | 39.6* | -19.6
COc1ccccc1OCCCCN1CCN(c2ccccc2OC)CC1 | 2.5 | 0.55 | 0.5 | -0.3 | -4.7 | -56.4
C/C(=N/NC(=O)CNC(=O)c1ccccn1)c1ccccc1 | 13.8 | 0.55 | . | . | -0.1 | -21.2
CCOC(=O)c1c(NC(=O)C(C)Sc2cccc[n+]2[O-])sc2c1CCN(Cc1ccccc1)C2 (stereo not drawn) | 8.4 | 0.97 | . | . | 4.8 | 91.0*
O=C(CN1C(=O)COc2ccccc21)NCCCN1CCc2ccccc2C1 | 27.4* | 0.91 | -1.9 | -2.4 | -14.4 | -36.6
Cn1c(=O)[nH]c(NC2CCCCC2)c(N=O)c1=O | 40.8* | 1.42 | . | . | -2.7 | -15.9
CCOC(=O)c1c(C)oc2c1c(C(c1cccnc1)N1CCCCC1)c(O)c1ccccc12 (stereo not drawn) | 9.3 | -3.16 | 1.5 | 1.7 | 50.2* | -35.3
COc1cccc(/C=N/NC(=O)c2ccccc2N(Cc2ccccc2)S(=O)(=O)c2ccccc2)c1OC | 35.6 | -0.77 | -6.5 | 6.6 | -10.4 | -11.3
COc1cccc(N2C(=O)c3ccncc3C2=O)c1 | 3.6 | 0.67 | -8.2 | 8.0 | 3.6 | -84.1
CCSc1ncnc2c1sc1nc3c(cc12)COC(C)(C)C3 | 6.2 | 0.05 | . | . | -3.5 | -43.4
SMILES | Measles CPE | SDO1 yeast rescue | sEH inhibitor | sEH activator | Yeast life ext | Yeast growth inh
COc1ccccc1N(CC(=O)Nc1ccc(S(=O)(=O)N2CCCCC2)cc1)S(C)(=O)=O | 64.9* | 0.89 | -5.0 | 5.5 | . | -19.6
O=C(CN(Cc1ccco1)C(=O)CNS(=O)(=O)c1ccc(F)cc1)NCCc1ccccc1 | 38.6* | 0.7 | . | . | 3.2 | -7.9
Cc1ccccc1Nc1nc(N)nc(CN(C)Cc2ccccc2Cl)n1 | 11.8 | -0.36 | . | . | 1.3 | -36.2
O=C(NNC(=O)c1cc(OCC(F)(F)F)ccc1OCC(F)(F)F)c1cccc(C(F)(F)F)c1 | 78.3* | 0.23 | . | . | -23.4 | -28.6
Cc1cc(C)nc(SCc2cc(=O)c(OC(=O)c3ccc(Cl)c([N+](=O)[O-])c3)co2)n1 | 2.0 | 0.02 | . | . | 29.6* | -20.8
CC(=O)Nc1ccc(S(=O)(=O)NNC(=O)COc2cc(C)ccc2C(C)C)cc1 | 54.0* | -0.01 | 0.9 | 0.9 | -15.2 | -22.4
CC1(C)CC(=O)C2=C(C1)NC(SCC(=O)Nc1ccccc1)=C(C#N)C2c1ccco1 (stereo not drawn) | 38.2* | -0.7 | -7.8 | 11.3 | -21.5 | 9.0
CC(=O)c1cccc(NC(=O)C2CCN(S(=O)(=O)c3ccccc3)CC2)c1 | 1.4 | 0.81 | 12.9 | -11.2 | -9.3 | 1.1
CC1(C)CC(=O)C(C(=O)Cc2ccccc2[N+](=O)[O-])C(=O)C1 | 11.0 | 0.51 | . | . | 57.9* | -35.4
C=CCN=c1scc(-c2ccc(F)cc2)n1/N=C/c1ccccn1 | 26.3 | -0.83 | . | . | -6.0 | -44.9
N#Cc1c(NC(=O)CSc2ccccn2)oc(-c2ccccc2)c1-c1ccccc1 | 32.8* | -1.39 | 7.2 | -7.6 | 9.9 | -31.5
Cc1cc(C)n2nc(C(=O)NCc3ccccc3)cc2n1 | 42.5* | 1.08 | . | . | -20.2 | -27.1
O=C(COC(=O)c1cccnc1Nc1cccc(C(F)(F)F)c1)NC1CCS(=O)(=O)C1 (stereo not drawn) | 3.3 | -0.06 | . | . | -0.9 | 5.5
CC(C)CCNC(=O)c1sc2ccc(S(=O)(=O)N3CCCCC3)cc2c1N | 8.1 | 0.82 | . | . | 3.4 | -43.5
Nn1c(=O)c2ccccc2n2c(SCc3ccc(C(F)(F)F)cc3)nnc12 | 5.0 | -0.64 | -25.5 | 27.0 | -11.0 | -13.4
Fc1ccc(CN2CCN(c3ncccn3)CC2)cc1 | 36.0* | 0.54 | -13.4 | 13.6 | -13.1 | -64.2
COc1ccc(N/C(=C(/C(Cl)=C(Cl)Cl)[N+](=O)[O-])n2nnc3ccccc32)cc1OC | 52.0* | 0.23 | -4.3 | -0.1 | -14.8 | -10.6
Nc1c(C2=NCCO2)nnn1Cc1ccccc1 | 40.7* | 0.14 | -2.6 | 4.7 | -3.0 | 1.6
CC(C)OC(=O)CSc1nnc(CNc2nc(-c3ccccc3)cs2)n1C | 5.9 | 0.05 | 2.9 | -2.6 | -14.3 | -22.3
Cc1ccc(CSC2=CS(=O)(=O)c3ccccc3N2)cc1 | 9.9 | 0.33 | -0.1 | -1.9 | -14.3 | -16.2
O=S(=O)(NCCc1cn2ccccc2n1)c1ccc2c(c1)CCCC2 | 7.9 | 0.39 | . | . | 8.4 | -31.2
C=CCc1c(OC)ccc2ccc(=O)oc12 | 35.9* | -0.18 | -8.2 | 8.0 | -20.3 | -34.5
Cc1nc2c3ccccc3[nH]c(=O)n2n1 | 68.2* | 0.53 | 5.2 | -5.0 | . | -33.6
OCCc1ccc(-c2ccc(Cl)cc2)o1 | 36.7* | 1.92 | 10.8 | -6.2 | -33.6 | -55.8
C=CCNC(=S)N/N=C(\C)c1ccccn1 | 13.0 | -0.75 | -0.6 | -0.8 | -9.5 | 93.2*
CCCc1cc(=O)oc2cc(C)c(CN3CCCC3)c(O)c12 | 15.2 | 0.39 | . | . | 35.2* | -21.4
CC1=NOC(=O)/C1=C\c1ccc(-c2cc(Cl)ccc2Cl)o1 | 1.1 | -0.98 | 3.6 | -8.9 | 20.1 | -50.7
